Assay [1] addresses T1, Phosphodiesterase 1 (Homo sapiens, UniProt P54750+Q01064+Q14123). The assay is described as follows: Antagonistic potency against calmodulin-dependent cyclic AMP phosphodiesterase relative to 4-Iodotamoxifen. It counts as functional. The following applies: Canis lupus familiaris.
The target in assay [2] is Estrogen receptor (Rattus norvegicus) (UniProt P06211+Q62986).
Assay [3] addresses T1, Phosphodiesterase 1. The assay is described as follows: Inhibitory activity against calmodulin-dependent Phosphodiesterase was reported. It counts as protein assay, Canis lupus familiaris. In outline: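 Calmodulin-dependent cAMP phosphodiesterase, 8-[3H]-cAMP substrate. Tritiated AMP converted to adenosine with snake venom 5'-nucleotidase. Nucleosides separated from substrate on Dowex anion exchanger, eluted with 3 mM acetic acid. Basal calmodulin-independent activity measured with 1 mM EGTA. Compounds in DMSO at several concentrations. IC50 against calmodulin-dependent activity, mean of triplicates ± standard error.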

In assay [4] the target is T1, Phosphodiesterase 1. The assay is described as follows: Antagonistic potency against calmodulin-dependent cyclic AMP phosphodiesterase relative to Idoxifene. It counts as functional. Particulars: Canis lupus familiaris.

As usually defined, the IC50 is the concentration that inhibits the measured activity by half.

Each structure is given as a SMILES string.

With `CC/C(=C(\c1ccc(I)cc1)c1ccc(OCCCCCCCCCCN(C)C)cc1)c1ccccc1`, the Relative potency on Phosphodiesterase 1 [1] came to 1.9. Further, in assay [2], the Binding affinity is 0.4. At Phosphodiesterase 1 [3], the IC50 stood at 1200 nM.

Consider `CC/C(=C(\c1ccc(I)cc1)c1ccc(OCCCN(C)C)cc1)c1ccccc1`, for which the Relative potency on Phosphodiesterase 1 [1] stood at 1.2. Moreover, the Binding affinity in assay [2] was 8. On Phosphodiesterase 1 [3], this molecule registered an IC50 of 2000 nM.

For the molecule `CC/C(=C(\c1ccc(I)cc1)c1ccc(OCCCCCCCCCCN2CCCC2)cc1)c1ccccc1`, the Relative potency at Phosphodiesterase 1 [4] was 0.9. The same molecule came in with a Binding affinity in assay [2] of 0.4. Besides, the IC50 against Phosphodiesterase 1 [3] amounted to 1600 nM.

Consider `CC/C(=C(\c1ccc(I)cc1)c1ccc(OCCCCCCCN2CCCC2)cc1)c1ccccc1`, for which the Relative potency at Phosphodiesterase 1 [4] came out at 7.5. This molecule also displayed a Binding affinity in assay [2] of 3. Further, the IC50 on Phosphodiesterase 1 [3] came to 200 nM.

`CC/C(=C(\c1ccc(I)cc1)c1ccc(OCCCCCN(C)C)cc1)c1ccccc1` yielded a Relative potency at Phosphodiesterase 1 [1] of 3.8. The molecule also displayed a Binding affinity in assay [2] of 6. On Phosphodiesterase 1 [3], this molecule displayed a concentration for half-maximal inhibition (IC50) of 600 nM.

Take `CC/C(=C(\c1ccc(I)cc1)c1ccc(OCCN2CCCC2)cc1)c1ccccc1` [IDOXIFENE]: the IC50 at Phosphodiesterase 1 [3] worked out at 1500 nM.

At Phosphodiesterase 1 [4], `CC/C(=C(\c1ccc(I)cc1)c1ccc(OCCCCCN2CCCC2)cc1)c1ccccc1` gave a Relative potency of 1.9. In addition, the Binding affinity in assay [2] was found to be 8. Besides, the IC50 on Phosphodiesterase 1 [3] is 800 nM.

Molecule `CC/C(=C(\c1ccc(I)cc1)c1ccc(OCCCCN2CCCC2)cc1)c1ccccc1` had a Relative potency at Phosphodiesterase 1 [4] of 1.5. This molecule also came in with a Binding affinity in assay [2] of 9. For the same molecule, the IC50 against Phosphodiesterase 1 [3] is 1000 nM.

At Phosphodiesterase 1 [4], `CC/C(=C(\c1ccc(I)cc1)c1ccc(OCCCCCCCCN2CCCC2)cc1)c1ccccc1` showed a Relative potency of 7.5. Further, the Binding affinity in assay [2] came to 3.5. The molecule also gave an IC50 on Phosphodiesterase 1 [3] of 200 nM.

Consider `CC/C(=C(\c1ccc(I)cc1)c1ccc(OCCCCCCN2CCCC2)cc1)c1ccccc1`, for which the Relative potency on Phosphodiesterase 1 [4] came to 3. This molecule also gave a Binding affinity in assay [2] of 4. The molecule further came in with an IC50 against Phosphodiesterase 1 [3] of 500 nM.

For the molecule `CC/C(=C(\c1ccc(I)cc1)c1ccc(OCCCCCCCCN(C)C)cc1)c1ccccc1`, on Phosphodiesterase 1 [1], the Relative potency came to 7.7. The molecule further registered a Binding affinity in assay [2] of 2. The IC50 against Phosphodiesterase 1 [3] stood at 300 nM.

In the case of `CC/C(=C(\c1ccc(I)cc1)c1ccc(OCCCCN(C)C)cc1)c1ccccc1`, at Phosphodiesterase 1 [1], the Relative potency worked out at 1.1. The Binding affinity in assay [2] came out at 25. The molecule further displayed an IC50 against Phosphodiesterase 1 [3] of 2200 nM.

`CC/C(=C(\c1ccc(I)cc1)c1ccc(OCCN(C)C)cc1)c1ccccc1` gave a Relative potency on Phosphodiesterase 1 [1] of 1. Besides, the Binding affinity in assay [2] was 8. The molecule further displayed a half-maximal inhibitory concentration (IC50) against Phosphodiesterase 1 [3] of 2300 nM.

Molecule `CC/C(=C(\c1ccc(I)cc1)c1ccc(OCCCCCCCCCN2CCCC2)cc1)c1ccccc1` displayed a Relative potency at Phosphodiesterase 1 [4] of 7.5. This molecule registered a Binding affinity in assay [2] of 1.5. This molecule showed an IC50 on Phosphodiesterase 1 [3] of 200 nM.

`CC/C(=C(\c1ccc(I)cc1)c1ccc(OCCCCCCN(C)C)cc1)c1ccccc1` showed a Relative potency at Phosphodiesterase 1 [1] of 5.8. In assay [2], this molecule returned a Binding affinity of 8. The IC50 on Phosphodiesterase 1 [3] amounted to 400 nM.

Take `CC/C(=C(\c1ccc(I)cc1)c1ccc(OCCCN2CCCC2)cc1)c1ccccc1`: the Relative potency at Phosphodiesterase 1 [4] was 1.4. This molecule showed a Binding affinity in assay [2] of 23. This molecule also registered an IC50 against Phosphodiesterase 1 [3] of 1100 nM.

The values are drawn from ChEMBL document CHEMBL1129501 (J Med Chem, 1996).
